Laboratory results reported in ChEMBL document CHEMBL1144182, “Antimicrobial and cytotoxic arylazoenamines. Part III: antiviral activity of selected classes of arylazoenamines” (Bioorg Med Chem, 2008).
The source made the active and inactive calls. The rule behind the calls is not given here.

Assays:
[1] = Cytotoxicity against mock-infected BHK cells assessed as reduction in cell viability after 96 hrs by MTT assay; assay type: cell-based, Mesocricetus auratus; conditions: hamster
In short: (§1)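 Cytotoxicity run in parallel with the antiviral assays. MDBK seeded at 6 × 10^5 and BHK at 1 × 10^6 cells/mL in maintenance medium with or without serial compound dilutions. Incubated 48–96 h at 37 °C, 5% CO2, then viability read by MTT. CC50 is the concentration reducing mock-infected cell viability by 50%.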

Vaccinia virus = assay: Antiviral activity against VV infected in Vero76 cells assessed as reduction in virus plaque formation after 4 days by MTT assay; assay type: functional, organism-based; conditions: Orthopoxvirus vaccinia; Vero 76
[2] = tested on: Respiratory syncytial virus; assay: Antiviral activity against RSV infected in Vero76 cells assessed as reduction in virus plaque formation after 4 days by MTT assay; assay type: functional, organism-based; conditions: human respiratory syncytial virus, Vero 76, 96 h
[3] = tested on: Bovine viral diarrhea virus 1; assay: Antiviral activity against BVDV infected in MDBK cells assessed as protection against virus-induced cytopathogenicity after 4 days by MTT assay; assay type: functional, organism-based; conditions: Bovine viral diarrhea virus isolates and strains, 96 h
In short: (§2)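 MDBK (BVDV) or BHK-21 (YFV) cells were seeded at 3 × 10^4 or 5 × 10^4 cells/well respectively and grown overnight to confluent monolayers at 37 °C in 5% CO2. Monolayers were infected at m.o.i. 0.01 in serum-free medium. After 1 h, MEM Earle's with 1% FCS was added, with or without serial compound dilutions. After 3–4 days at 37 °C, viability was read by MTT. EC50 was taken as 50% protection from virus-induced cytopathogenicity.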

[4] = Cytotoxicity against mock-infected MDBK cells assessed as reduction in cell viability after 96 hrs by MTT assay; assay type: cell-based, Bos taurus; conditions: cattle; in short: as §1
Yellow fever virus = assay: Antiviral activity against YFV infected in BHK21 cells assessed as protection against virus-induced cytopathogenicity after 4 days by MTT assay; assay type: functional, organism-based; conditions: BHK-21, 96 h; in short: as §2
[5] = Cytotoxicity against mock-infected human MT4 cells assessed as reduction in cell viability after 96 hrs by MTT assay; assay type: cell-based
In short: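 Exponentially growing MT-4 cells seeded at 1 × 10^5 cells/mL in RPMI-1640 with 10% FCS, penicillin and streptomycin, with or without serial compound dilutions. Incubated at 37 °C, 5% CO2; viability read by MTT after 96 h. CC50 is the concentration reducing mock-infected cell viability by 50%.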

Poliovirus 1 = assay: Antiviral activity against Sb1 virus infected in Vero76 cells assessed as reduction in virus plaque formation after 4 days by MTT assay; assay type: functional, organism-based; conditions: Enterovirus C, Sabin, Vero 76, 96 h
[6] = Cytotoxicity against mock-infected african green monkey Vero76 cells assessed as reduction in cell viability after 96 hrs by MTT assay; assay type: cell-based, Vero; conditions: chlorocebus sabaeus
Coxsackievirus B2 = assay: Antiviral activity against CVB2 infected in Vero76 cells assessed as reduction in virus plaque formation after 4 days by MTT assay; assay type: functional, organism-based; conditions: Enterovirus B, Vero 76, 96 h
[7] = tested on: Human immunodeficiency virus 1; assay: Antiviral activity against HIV1 infected in MT4 cells assessed as virus-induced cytopathogenicity after 4 days; assay type: functional, organism-based
[8] = tested on: Vesicular stomatitis virus; assay: Antiviral activity against VSV infected in Vero76 cells assessed as reduction in virus plaque formation after 4 days by MTT assay; assay type: functional, organism-based; conditions: Vero 76

Row | Structure (SMILES) | CC50 at 96 h [1] [µM] | Activity (Vaccinia virus) | EC50 [2] [µM] | EC50 [3] [µM] | CC50 at 96 h [4] [µM] | EC50 (Yellow fever virus) [µM] | CC50 at 96 h [5] [µM] | EC50 (Poliovirus 1) [µM] | CC50 at 96 h [6] [µM] | EC50 (Coxsackievirus B2) [µM] | Activity [7] | Activity [8]
1 | C(=C\N1CCN(c2ncccn2)CC1)/N=N/c1ccccc1 | 100 | inactive | 5 | > 10 | 10 | > 100 | 17 | > 55 | 55 | 0.9 | inactive | inactive
2 | CN1C=C(/N=N/c2c(F)c(F)c(F)c(F)c2F)CCC1 | > 100 | inactive | > 100 | > 100 | > 100 | > 100 | > 100 | > 100 | > 100 | > 100 | inactive | inactive
3 | CN1C=C(/N=N/c2cc(C(F)(F)F)cc(C(F)(F)F)c2)CCC1 | 82 | inactive | > 100 | > 64 | 64 | > 82 | > 100 | > 100 | > 100 | > 100 | inactive | inactive
4 | c1ccc2c(/N=N\C3=C4CCCCN4CCC3)cccc2c1 | 20 | inactive | > 90 | 6 | > 100 | > 20 | 12 | > 90 | 90 | > 90 | inactive | inactive
5 | Clc1ccc(N2CCN(/C=C/N=N/c3ccccc3)CC2)cc1 | 29 | inactive | 7 | > 7.5 | 7.5 | 7.5 | 21 | > 45 | 45 | 7 | inactive | inactive
6 | CCOC(=O)N1CCN(/C=C/N=N/c2ccccc2)CC1 | > 100 | inactive | 4 | > 13 | 13 | > 100 | 17 | > 30 | 30 | 12 | inactive | inactive
7 | O=[N+]([O-])c1ccc(/N=N\C2=C3CCCCN3CCC2)cc1 | > 100 | inactive | > 100 | 86 | > 100 | ≥ 100 | 91 | > 100 | 100 | 26 | inactive | inactive
8 | C(=C\N1CCOCC1)/N=N/c1ccccc1 | > 100 | inactive | 15 | > 28 | 28 | > 100 | 7 | > 30 | 30 | 7 | inactive | inactive
9 | CCOC(=O)c1ccc(/N=N/C=C/N2CCCCC2)cc1 | > 100 | inactive | > 100 | > 100 | > 100 | > 100 | 33 | 27 | > 100 | 35 | inactive | inactive
10 | CN1CCC/C1=C\N=N\c1ccc(Br)cc1 | > 100 | inactive | 20 | 11 | > 100 | > 100 | 23 | > 100 | > 100 | 36 | inactive | inactive
